Results taken from ChEMBL document CHEMBL2396604, “Synthesis and structure activity relationship of tetrahydroisoquinoline-based potentiators of GluN2C and GluN2D containing N-methyl-D-aspartate receptors” (J Med Chem, 2013).

Experiments:
[1] = molecular target: Delta-type opioid receptor (Homo sapiens) (UniProt P41143); assay: Inhibition of delta opioid receptor (unknown origin) at 5 uM by psychoactive drug screening programme assay
How it was run: (§1)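 Radioligand binding screen run by PDSP. Displacement of ligand binding was measured with test compound at 5 µM, n=4 per target.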

[2] = molecular target: Alpha-2C adrenergic receptor (Homo sapiens) (UniProt P18825); assay: Inhibition of adrenergic alpha2C receptor (unknown origin) at 5 uM by psychoactive drug screening programme assay; how it was run: as §1
[3] = species: Homo sapiens; assay: Inhibition of sigma2 receptor (unknown origin) at 5 uM by psychoactive drug screening programme assay
[4] = molecular target: 5-hydroxytryptamine receptor 3A (Rattus norvegicus) (UniProt P35563); assay: Activity at rat recombinant serotonin 5-HT3A receptor expressed in Xenopus oocytes assessed as effect on serotonin-induced activation at 3 uM by two-electrode voltage clamp technique relative to control; type: cell-based; details: Oocyte
How it was run: (§2)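 Two-electrode voltage clamp of Xenopus oocytes injected with 1–5 ng cRNA and kept in Barth's solution at 15°C for 2–5 days. Oocytes were perfused with 90 mM NaCl, 1.0 KCl, 0.5 BaCl2, 0.005 EDTA, 10 HEPES, pH 7.4, 23°C, and held at -40 mV. Compound was co-applied at 3 µM with agonist from 20 mM DMSO stocks, final DMSO 0.05–0.5%.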

[5] = molecular target: 5-hydroxytryptamine receptor 7 (Homo sapiens) (UniProt P34969); assay: Inhibition of serotonin 5-HT7 receptor (unknown origin) at 5 uM by psychoactive drug screening programme assay
[6] = molecular target: Glutamate NMDA receptor; Grin1/Grin2a (Rattus norvegicus) (UniProt P35439+Q00959); assay: Activity at rat recombinant GluN1/GluN2A receptor expressed in Xenopus oocytes assessesed as effect of glycine/glutamate-induced response at 3 uM by two-electrode voltage clamp technique relative to control; type: cell-based; details: Oocyte; how it was run: as §2
[7] = molecular target: Neuronal acetylcholine receptor; alpha3/beta4 (Homo sapiens) (UniProt P30926+P32297); assay: Activity at human recombinant alpha3beta4 nAChR expressed in Xenopus oocytes assessed as effect on acetylcholine-induced activation at 3 uM by two-electrode voltage clamp technique relative to control; type: cell-based; details: Oocyte; how it was run: as §2
[8] = molecular target: Alpha-1D adrenergic receptor (Homo sapiens) (UniProt P25100); assay: Inhibition of adrenergic alpha1D receptor (unknown origin) at 5 uM by psychoactive drug screening programme assay; how it was run: as §1
[9] = molecular target: Kappa-type opioid receptor (Homo sapiens, UniProt P41145); assay: Inhibition of kappa opioid receptor (unknown origin) by psychoactive drug screening programme assay
[10] = molecular target: Beta-3 adrenergic receptor (Homo sapiens) (UniProt P13945); assay: Inhibition of adrenergic beta3 receptor (unknown origin) at 5 uM by psychoactive drug screening programme assay; how it was run: as §1
[11] = molecular target: Glutamate receptor 2 (Rattus norvegicus) (UniProt P19491); assay: Activity at rat recombinant GluA2 receptor expressed in Xenopus oocytes assessed as effect on glutamate-induced response at 3 uM by two-electrode voltage clamp technique relative to control; type: cell-based; details: Oocyte; how it was run: as §2
[12] = molecular target: Glutamate receptor ionotropic, kainate 2 (Rattus norvegicus) (UniProt P42260); assay: Activity at rat recombinant GluK2 receptor expressed in Xenopus oocytes assessed as effect on glutamate-induced response at 3 uM by two-electrode voltage clamp technique relative to control; type: cell-based; details: Oocyte; how it was run: as §2
[13] = molecular target: 5-hydroxytryptamine receptor 1E (Homo sapiens) (UniProt P28566); assay: Inhibition of serotonin 5-HT1E receptor (unknown origin) at 5 uM by psychoactive drug screening programme assay; how it was run: as §1
[14] = molecular target: 5-hydroxytryptamine receptor 2A (Homo sapiens) (UniProt P28223); assay: Inhibition of serotonin 5-HT2A receptor (unknown origin) at 5 uM by psychoactive drug screening programme assay; how it was run: as §1
[15] = molecular target: 5-hydroxytryptamine receptor 1B (Homo sapiens) (UniProt P28222); assay: Inhibition of serotonin 5-HT1B receptor (unknown origin) at 5 uM by psychoactive drug screening programme assay; how it was run: as §1
[16] = molecular target: 5-hydroxytryptamine receptor 6 (Homo sapiens) (UniProt P50406); assay: Inhibition of serotonin 5-HT6 receptor (unknown origin) at 5 uM by psychoactive drug screening programme assay
[17] = molecular target: Muscarinic acetylcholine receptor M4 (Homo sapiens) (UniProt P08173); assay: Inhibition of M4 receptor (unknown origin) at 5 uM by psychoactive drug screening programme assay; how it was run: as §1
[18] = molecular target: Sigma non-opioid intracellular receptor 1 (Homo sapiens) (UniProt Q99720); assay: Inhibition of sigma1 receptor (unknown origin) at 5 uM by psychoactive drug screening programme assay
[19] = molecular target: Muscarinic acetylcholine receptor M5 (Homo sapiens) (UniProt P08912); assay: Inhibition of M5 receptor (unknown origin) at 5 uM by psychoactive drug screening programme assay; how it was run: as §1
[20] = molecular target: Ionotropic glutamate receptor kainate 2/5 (Rattus norvegicus) (UniProt P42260+Q63273); assay: Activity at rat recombinant GluK2/GluK5 receptor expressed in Xenopus oocytes assessed as effect on glutamate-induced response at 3 uM by two-electrode voltage clamp technique relative to control; type: cell-based; details: Oocyte; how it was run: as §2
[21] = molecular target: Sodium-dependent dopamine transporter (Homo sapiens) (UniProt Q01959); assay: Inhibition of dopamine transporter (unknown origin) at 5 uM by psychoactive drug screening programme assay; how it was run: as §1
[22] = molecular target: D(4) dopamine receptor (Homo sapiens) (UniProt P21917); assay: Inhibition of dopamine D4 receptor (unknown origin) at 5 uM by psychoactive drug screening programme assay; how it was run: as §1
[23] = molecular target: P2X purinoceptor 2 (Rattus norvegicus) (UniProt P49653); assay: Activity at rat recombinant purinergic P2X2 receptor expressed in Xenopus oocytes assessed as effect on ATP-induced activation at 3 uM by two-electrode voltage clamp technique relative to control; type: cell-based; details: Oocyte; how it was run: as §2
[24] = molecular target: Mu-type opioid receptor (Homo sapiens) (UniProt P35372); assay: Inhibition of mu opioid receptor (unknown origin) at 5 uM by psychoactive drug screening programme assay; how it was run: as §1
[25] = molecular target: Histamine H2 receptor (Homo sapiens) (UniProt P25021); assay: Inhibition of H2 histamine receptor (unknown origin) at 5 uM by psychoactive drug screening programme assay; how it was run: as §1
[26] = molecular target: 5-hydroxytryptamine receptor 5A (Homo sapiens) (UniProt P47898); assay: Inhibition of serotonin 5-HT5A receptor (unknown origin) at 5 uM by psychoactive drug screening programme assay
[27] = molecular target: Glutamate NMDA receptor; Grin1/Grin2b (Rattus norvegicus) (UniProt P35439+Q00960); assay: Activity at rat recombinant GluN1/GluN2B receptor expressed in Xenopus oocytes assessed as effect of glycine/glutamate-induced response at 3 uM by two-electrode voltage clamp technique relative to control; type: cell-based; details: Oocyte; how it was run: as §2
[28] = molecular target: Histamine H1 receptor (Homo sapiens) (UniProt P35367); assay: Inhibition of H1 histamine receptor (unknown origin) at 5 uM by psychoactive drug screening programme assay; how it was run: as §1
[29] = molecular target: Muscarinic acetylcholine receptor M2 (Homo sapiens) (UniProt P08172); assay: Inhibition of M2 receptor (unknown origin) at 5 uM by psychoactive drug screening programme assay; how it was run: as §1
[30] = molecular target: Glutamate receptor 3 (Rattus norvegicus) (UniProt P19492); assay: Activity at rat recombinant GluA3 receptor expressed in Xenopus oocytes assessed as effect on glutamate-induced response at 3 uM by two-electrode voltage clamp technique relative to control; type: cell-based; details: Oocyte; how it was run: as §2
[31] = molecular target: Muscarinic acetylcholine receptor M1 (Homo sapiens) (UniProt P11229); assay: Inhibition of M1 receptor (unknown origin) at 5 uM by psychoactive drug screening programme assay; how it was run: as §1

Muscarinic acetylcholine receptor M4 (Homo sapiens), sequence (P08173 whole entry): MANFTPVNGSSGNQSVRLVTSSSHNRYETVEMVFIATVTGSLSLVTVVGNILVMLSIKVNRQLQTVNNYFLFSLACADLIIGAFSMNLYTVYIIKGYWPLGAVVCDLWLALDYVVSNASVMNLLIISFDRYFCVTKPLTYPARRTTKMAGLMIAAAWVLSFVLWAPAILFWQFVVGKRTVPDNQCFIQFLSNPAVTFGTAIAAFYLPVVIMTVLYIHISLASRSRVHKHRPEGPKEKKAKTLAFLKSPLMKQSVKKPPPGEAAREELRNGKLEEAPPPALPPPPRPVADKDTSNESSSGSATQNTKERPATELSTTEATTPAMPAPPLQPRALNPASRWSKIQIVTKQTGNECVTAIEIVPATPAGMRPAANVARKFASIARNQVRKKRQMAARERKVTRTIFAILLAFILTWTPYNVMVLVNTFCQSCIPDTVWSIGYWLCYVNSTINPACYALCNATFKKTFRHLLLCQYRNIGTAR
5-hydroxytryptamine receptor 2A (Homo sapiens), sequence (P28223 whole entry): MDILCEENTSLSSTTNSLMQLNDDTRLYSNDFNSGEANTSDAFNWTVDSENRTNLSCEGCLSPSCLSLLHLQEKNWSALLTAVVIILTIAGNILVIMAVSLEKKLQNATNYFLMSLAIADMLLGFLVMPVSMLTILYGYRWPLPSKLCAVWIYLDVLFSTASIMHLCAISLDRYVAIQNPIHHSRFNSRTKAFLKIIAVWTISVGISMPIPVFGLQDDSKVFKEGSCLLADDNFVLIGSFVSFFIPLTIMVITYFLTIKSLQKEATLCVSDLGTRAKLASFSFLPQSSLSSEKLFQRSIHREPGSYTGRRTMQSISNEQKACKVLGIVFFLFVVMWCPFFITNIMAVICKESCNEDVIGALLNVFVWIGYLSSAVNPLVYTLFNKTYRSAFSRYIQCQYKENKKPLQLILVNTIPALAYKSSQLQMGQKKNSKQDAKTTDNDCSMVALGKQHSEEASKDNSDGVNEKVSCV
Histamine H1 receptor (Homo sapiens), sequence (P35367 whole entry): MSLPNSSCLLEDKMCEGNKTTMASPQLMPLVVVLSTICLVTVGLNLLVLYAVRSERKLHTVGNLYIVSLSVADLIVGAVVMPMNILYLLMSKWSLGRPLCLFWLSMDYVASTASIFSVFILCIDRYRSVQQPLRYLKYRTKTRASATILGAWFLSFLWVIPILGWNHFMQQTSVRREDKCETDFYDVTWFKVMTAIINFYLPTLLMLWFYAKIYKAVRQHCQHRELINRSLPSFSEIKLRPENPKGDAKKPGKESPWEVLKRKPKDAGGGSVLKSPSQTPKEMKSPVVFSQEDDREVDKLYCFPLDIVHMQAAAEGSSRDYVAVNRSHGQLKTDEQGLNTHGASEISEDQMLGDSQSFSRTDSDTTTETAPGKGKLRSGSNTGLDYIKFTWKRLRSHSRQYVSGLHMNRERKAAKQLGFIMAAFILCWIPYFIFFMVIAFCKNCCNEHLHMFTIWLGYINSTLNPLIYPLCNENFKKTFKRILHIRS
Mu-type opioid receptor (Homo sapiens), sequence (P35372 whole entry): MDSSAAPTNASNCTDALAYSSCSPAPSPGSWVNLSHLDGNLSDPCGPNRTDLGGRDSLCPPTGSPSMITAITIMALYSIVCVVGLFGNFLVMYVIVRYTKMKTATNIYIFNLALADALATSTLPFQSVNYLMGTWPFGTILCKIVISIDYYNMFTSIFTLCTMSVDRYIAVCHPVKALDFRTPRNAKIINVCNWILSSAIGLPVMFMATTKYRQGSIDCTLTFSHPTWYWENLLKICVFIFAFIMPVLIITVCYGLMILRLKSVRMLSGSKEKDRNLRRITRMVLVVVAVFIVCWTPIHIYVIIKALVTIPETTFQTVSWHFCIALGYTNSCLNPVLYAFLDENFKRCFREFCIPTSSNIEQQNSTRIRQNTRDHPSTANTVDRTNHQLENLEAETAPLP
5-hydroxytryptamine receptor 7 (Homo sapiens), sequence (P34969 whole entry): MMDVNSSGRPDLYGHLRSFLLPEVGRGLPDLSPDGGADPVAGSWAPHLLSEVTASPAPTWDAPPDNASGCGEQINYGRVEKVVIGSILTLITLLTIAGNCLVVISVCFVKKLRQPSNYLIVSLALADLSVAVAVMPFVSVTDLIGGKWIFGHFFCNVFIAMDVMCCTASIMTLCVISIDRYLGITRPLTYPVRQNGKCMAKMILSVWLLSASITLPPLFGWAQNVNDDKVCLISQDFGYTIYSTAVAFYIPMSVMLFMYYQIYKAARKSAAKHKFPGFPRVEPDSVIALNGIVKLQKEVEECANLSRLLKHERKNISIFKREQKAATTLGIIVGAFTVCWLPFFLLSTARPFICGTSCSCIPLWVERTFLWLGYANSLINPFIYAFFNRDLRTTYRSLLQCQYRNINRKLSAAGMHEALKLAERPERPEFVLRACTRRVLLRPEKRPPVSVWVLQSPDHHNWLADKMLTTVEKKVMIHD
5-hydroxytryptamine receptor 5A (Homo sapiens), sequence (P47898 whole entry): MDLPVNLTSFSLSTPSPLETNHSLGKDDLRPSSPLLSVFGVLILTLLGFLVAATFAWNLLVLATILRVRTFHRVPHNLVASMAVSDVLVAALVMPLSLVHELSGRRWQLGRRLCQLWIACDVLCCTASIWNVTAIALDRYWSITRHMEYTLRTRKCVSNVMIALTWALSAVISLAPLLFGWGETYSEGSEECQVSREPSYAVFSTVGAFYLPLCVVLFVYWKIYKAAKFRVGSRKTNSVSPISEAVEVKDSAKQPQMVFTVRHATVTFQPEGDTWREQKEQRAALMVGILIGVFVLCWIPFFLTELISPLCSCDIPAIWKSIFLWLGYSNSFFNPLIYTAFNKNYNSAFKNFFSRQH
Histamine H2 receptor (Homo sapiens), sequence (P25021 whole entry): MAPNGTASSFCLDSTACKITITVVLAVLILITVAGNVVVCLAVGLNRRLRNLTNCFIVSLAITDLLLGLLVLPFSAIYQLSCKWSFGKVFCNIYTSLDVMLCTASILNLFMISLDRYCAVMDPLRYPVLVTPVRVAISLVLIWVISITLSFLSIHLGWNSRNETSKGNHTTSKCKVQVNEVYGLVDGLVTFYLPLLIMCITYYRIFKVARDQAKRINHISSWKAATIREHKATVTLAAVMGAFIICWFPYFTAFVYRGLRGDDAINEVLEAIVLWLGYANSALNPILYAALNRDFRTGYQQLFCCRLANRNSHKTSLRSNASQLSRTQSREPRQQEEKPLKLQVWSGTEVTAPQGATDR
Alpha-1D adrenergic receptor (Homo sapiens), sequence (P25100 whole entry): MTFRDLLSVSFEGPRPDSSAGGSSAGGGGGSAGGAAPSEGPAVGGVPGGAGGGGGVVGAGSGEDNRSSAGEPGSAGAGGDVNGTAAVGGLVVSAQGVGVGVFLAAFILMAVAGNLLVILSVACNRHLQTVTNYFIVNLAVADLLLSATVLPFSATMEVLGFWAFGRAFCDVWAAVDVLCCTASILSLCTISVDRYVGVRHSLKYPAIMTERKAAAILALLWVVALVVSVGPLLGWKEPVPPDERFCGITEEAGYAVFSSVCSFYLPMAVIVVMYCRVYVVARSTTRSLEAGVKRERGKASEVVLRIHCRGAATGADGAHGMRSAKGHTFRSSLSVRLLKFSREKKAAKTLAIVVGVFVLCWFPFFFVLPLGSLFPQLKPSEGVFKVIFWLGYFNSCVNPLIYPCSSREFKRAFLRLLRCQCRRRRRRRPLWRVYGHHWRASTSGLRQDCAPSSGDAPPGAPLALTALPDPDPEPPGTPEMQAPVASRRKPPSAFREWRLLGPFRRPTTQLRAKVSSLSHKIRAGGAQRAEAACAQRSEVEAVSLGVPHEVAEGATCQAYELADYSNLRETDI
Muscarinic acetylcholine receptor M2 (Homo sapiens), sequence (P08172 whole entry): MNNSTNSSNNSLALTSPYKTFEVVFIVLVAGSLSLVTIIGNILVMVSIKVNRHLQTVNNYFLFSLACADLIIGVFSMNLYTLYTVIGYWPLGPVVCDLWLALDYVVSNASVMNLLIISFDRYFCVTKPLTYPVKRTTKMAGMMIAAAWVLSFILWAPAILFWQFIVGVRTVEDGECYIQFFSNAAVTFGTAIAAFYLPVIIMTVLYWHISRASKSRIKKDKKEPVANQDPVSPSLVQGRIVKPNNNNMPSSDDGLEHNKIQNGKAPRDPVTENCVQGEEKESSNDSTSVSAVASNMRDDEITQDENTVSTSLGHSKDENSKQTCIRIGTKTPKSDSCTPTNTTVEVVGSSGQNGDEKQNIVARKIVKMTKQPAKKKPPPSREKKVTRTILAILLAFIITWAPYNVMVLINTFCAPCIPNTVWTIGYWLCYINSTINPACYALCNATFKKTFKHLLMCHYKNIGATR
Glutamate receptor ionotropic, kainate 2 (Rattus norvegicus), sequence (P42260 whole entry): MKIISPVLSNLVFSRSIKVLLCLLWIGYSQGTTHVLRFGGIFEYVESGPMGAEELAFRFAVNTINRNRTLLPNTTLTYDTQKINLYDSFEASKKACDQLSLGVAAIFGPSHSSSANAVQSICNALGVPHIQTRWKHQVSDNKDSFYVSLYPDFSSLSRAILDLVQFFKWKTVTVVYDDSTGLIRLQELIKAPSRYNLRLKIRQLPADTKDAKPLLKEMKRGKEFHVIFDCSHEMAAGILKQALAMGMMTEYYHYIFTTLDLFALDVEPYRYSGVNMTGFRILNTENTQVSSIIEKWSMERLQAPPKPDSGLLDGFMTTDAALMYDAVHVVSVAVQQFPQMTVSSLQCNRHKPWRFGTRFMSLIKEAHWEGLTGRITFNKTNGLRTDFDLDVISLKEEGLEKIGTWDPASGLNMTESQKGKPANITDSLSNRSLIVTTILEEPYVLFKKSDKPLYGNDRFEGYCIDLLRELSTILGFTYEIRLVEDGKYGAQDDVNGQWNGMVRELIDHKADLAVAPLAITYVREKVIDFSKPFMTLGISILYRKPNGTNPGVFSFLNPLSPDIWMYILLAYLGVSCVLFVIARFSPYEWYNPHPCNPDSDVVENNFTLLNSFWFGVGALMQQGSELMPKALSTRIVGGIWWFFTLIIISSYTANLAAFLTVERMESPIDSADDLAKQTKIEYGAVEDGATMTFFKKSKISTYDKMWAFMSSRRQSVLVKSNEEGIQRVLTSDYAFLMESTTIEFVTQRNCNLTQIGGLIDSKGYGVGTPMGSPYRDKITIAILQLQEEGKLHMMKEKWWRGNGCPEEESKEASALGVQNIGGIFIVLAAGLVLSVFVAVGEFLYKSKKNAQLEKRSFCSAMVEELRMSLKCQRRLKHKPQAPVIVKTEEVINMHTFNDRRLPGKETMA

## COc1ccc(OCC2c3ccc(OCc4ccccc4)cc3CCN2C(=O)c2cccc(Br)c2)cc1 (stereo unspecified)
[1]
  inhibition: < 50%
[2]
  inhibition: < 50%
[3]
  inhibition: < 50%
[4]
  Activity: 93%
[5]
  inhibition: < 50%
[6]
  Activity: 105%
[7]
  Activity: 95%
[8]
  inhibition: < 50%
[9]
  Ki: > 5 µM
[10]
  inhibition: < 50%
[11]
  Activity: 97%
[12]
  Activity: 98%
[13]
  inhibition: < 50%
[14]
  inhibition: < 50%
[15]
  inhibition: < 50%
[16]
  inhibition: < 50%
[17]
  inhibition: < 50%
[18]
  inhibition: < 50%
[19]
  inhibition: < 50%
[20]
  Activity: 103%
[21]
  inhibition: < 50%
[22]
  inhibition: < 50%
[23]
  Activity: 94%
[24]
  inhibition: < 50%
[25]
  inhibition: < 50%
[26]
  inhibition: < 50%
[27]
  Activity: 102%
[28]
  inhibition: < 50%
[29]
  inhibition: < 50%
[30]
  Activity: 99%
[31]
  inhibition: < 50%
